Legend:
Format in all cases: functional
K562 = assay: Growth inhibition of human K562 cells after 48 hrs by sulforhodamine B assay; conditions: K562, 48 h
Outline: (§1)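 NCI 60-cell-line screen. Compounds tested at five 10-fold dilutions from 10^-4 to 10^-8 M. Cells exposed for the last 48 h of a 72 h incubation, growth estimated by sulforhodamine B protein assay. GI50 is the concentration giving 50% growth inhibition. Values beyond the tested range are expressed as greater or lesser than the extreme concentration.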

[1] = Growth inhibition of human MOLT4 cells after 48 hrs by sulforhodamine B assay; conditions: MOLT-4, 48 h; outline: as §1
[2] = Growth inhibition of human RPMI8226 cells after 48 hrs by sulforhodamine B assay; conditions: RPMI-8226, 48 h
SR = assay: Growth inhibition of human SR cells after 48 hrs by sulforhodamine B assay
A549 = assay: Growth inhibition of human A549 cells after 48 hrs by sulforhodamine B assay; conditions: A549, 48 h; outline: as §1
[3] = Growth inhibition of human EKVX cells after 48 hrs by sulforhodamine B assay; outline: as §1
HOP-62 = assay: Growth inhibition of human HOP62 cells after 48 hrs by sulforhodamine B assay; conditions: HOP-62, 48 h; outline: as §1
[4] = Growth inhibition of human HOP92 cells after 48 hrs by sulforhodamine B assay; conditions: HOP-92, 48 h; outline: as §1
NCI-H226 = assay: Growth inhibition of human NCI-H226 cells after 48 hrs by sulforhodamine B assay; conditions: NCI-H226, 48 h; outline: as §1
NCI-H322M = assay: Growth inhibition of human NCI-H322M cells after 48 hrs by sulforhodamine B assay; outline: as §1
NCI-H460 = assay: Growth inhibition of human NCI-H460 cells after 48 hrs by sulforhodamine B assay; conditions: NCI-H460, 48 h; outline: as §1
NCI-H522 = assay: Growth inhibition of human NCI-H522 cells after 48 hrs by sulforhodamine B assay; conditions: NCI-H522, 48 h; outline: as §1
[5] = Growth inhibition of human COLO205 cells after 48 hrs by sulforhodamine B assay; conditions: COLO 205, 48 h; outline: as §1
[6] = Growth inhibition of human HCC2998 cells after 48 hrs by sulforhodamine B assay; conditions: HCC 2998, 48 h; outline: as §1
HT-29 = assay: Growth inhibition of human HT-29 cells after 48 hrs by sulforhodamine B assay; conditions: HT-29, 48 h; outline: as §1
SF-268 = assay: Growth inhibition of human SF268 cells after 48 hrs by sulforhodamine B assay; conditions: SF-268, 48 h
[7] = Growth inhibition of human SF295 cells after 48 hrs by sulforhodamine B assay; conditions: SF-295, 48 h
[8] = Growth inhibition of human SF539 cells after 48 hrs by sulforhodamine B assay; conditions: SF-539, 48 h
SNB-19 = assay: Growth inhibition of human SNB19 cells after 48 hrs by sulforhodamine B assay; conditions: SNB-19, 48 h
SNB-75 = assay: Growth inhibition of human SNB75 cells after 48 hrs by sulforhodamine B assay; conditions: SNB-75, 48 h
[9] = Growth inhibition of human LOXIMVI cells after 48 hrs by sulforhodamine B assay; conditions: LOX IMVI; outline: as §1
Malme-3M = assay: Growth inhibition of human MALME-3M cells after 48 hrs by sulforhodamine B assay; outline: as §1
M14 = assay: Growth inhibition of human M14 cells after 48 hrs by sulforhodamine B assay; conditions: M14, 48 h; outline: as §1
SK-MEL-2 = assay: Growth inhibition of human SK-MEL-2 cells after 48 hrs by sulforhodamine B assay; conditions: SK-MEL-2, 48 h
SK-MEL-28 = assay: Growth inhibition of human SK-MEL-28 cells after 48 hrs by sulforhodamine B assay; conditions: SK-MEL-28, 48 h
SK-MEL-5 = assay: Growth inhibition of human SK-MEL-5 cells after 48 hrs by sulforhodamine B assay; conditions: SK-MEL-5, 48 h
UACC-257 = assay: Growth inhibition of human UACC257 cells after 48 hrs by sulforhodamine B assay; conditions: UACC-257, 48 h
UACC-62 = assay: Growth inhibition of human UACC62 cells after 48 hrs by sulforhodamine B assay; conditions: UACC-62, 48 h
IGROV-1 = assay: Growth inhibition of human IGROV1 cells after 48 hrs by sulforhodamine B assay; conditions: IGROV-1, 48 h; outline: as §1
OVCAR-3 = assay: Growth inhibition of human OVCAR3 cells after 48 hrs by sulforhodamine B assay; conditions: OVCAR-3, 48 h; outline: as §1
OVCAR-5 = assay: Growth inhibition of human OVCAR5 cells after 48 hrs by sulforhodamine B assay; conditions: OVCAR-5, 48 h
OVCAR-8 = assay: Growth inhibition of human OVCAR8 cells after 48 hrs by sulforhodamine B assay; conditions: OVCAR-8, 48 h
[10] = Growth inhibition of human NCI-ADR-RES cells after 48 hrs by sulforhodamine B assay; outline: as §1
786-0 = assay: Growth inhibition of human 786-0 cells after 48 hrs by sulforhodamine B assay; conditions: 786-0, 48 h; outline: as §1
A498 = assay: Growth inhibition of human A498 cells after 48 hrs by sulforhodamine B assay; conditions: A498, 48 h; outline: as §1
CAKI-1 = assay: Growth inhibition of human CAKI-1 cells after 48 hrs by sulforhodamine B assay; conditions: CAKI-1, 48 h; outline: as §1
[11] = Growth inhibition of human RXF393 cells after 48 hrs by sulforhodamine B assay; conditions: RXF 393, 48 h
TK-10 = assay: Growth inhibition of human TK10 cells after 48 hrs by sulforhodamine B assay; conditions: TK-10, 48 h
UO-31 = assay: Growth inhibition of human UO31 cells after 48 hrs by sulforhodamine B assay; conditions: UO-31, 48 h
PC-3 = assay: Growth inhibition of human PC3 cells after 48 hrs by sulforhodamine B assay; conditions: PC-3, 48 h
DU-145 = assay: Growth inhibition of human DU145 cells after 48 hrs by sulforhodamine B assay; conditions: DU-145, 48 h; outline: as §1
MCF7 = assay: Growth inhibition of human MCF7 cells after 48 hrs by sulforhodamine B assay; conditions: MCF7, 48 h; outline: as §1
[12] = Growth inhibition of human Hs 578T cells after 48 hrs by sulforhodamine B assay; outline: as §1
[13] = Growth inhibition of human BT549 cells after 48 hrs by sulforhodamine B assay; conditions: BT-549, 48 h; outline: as §1
T47D = assay: Growth inhibition of human T47D cells after 48 hrs by sulforhodamine B assay
MDA-MB-468 = assay: Growth inhibition of human MDA-MB-468 cells after 48 hrs by sulforhodamine B assay; conditions: MDA-MB-468, 48 h; outline: as §1

COc1ccc(-c2[nH]c3ccccc3c2/C=C(\C#N)S(=O)(=O)c2ccccc2)cc1
GI50 (K562): 535 nM
GI50 [1]: 871 nM
GI50 [2]: 2100 nM
GI50 (SR): 350 nM
GI50 (A549): 803 nM
GI50 [3]: 1300 nM
GI50 (HOP-62): 1000 nM
GI50 [4]: 2300 nM
GI50 (NCI-H226): 2800 nM
GI50 (NCI-H322M): 1500 nM
GI50 (NCI-H460): 404 nM
GI50 (NCI-H522): 3000 nM
GI50 [5]: 254 nM
GI50 [6]: 1200 nM
GI50 (HT-29): 314 nM
GI50 (SF-268): 1100 nM
GI50 [7]: 500 nM
GI50 [8]: 299 nM
GI50 (SNB-19): 863 nM
GI50 (SNB-75): 379 nM
GI50 [9]: 1300 nM
GI50 (Malme-3M): 1200 nM
GI50 (M14): 383 nM
GI50 (SK-MEL-2): 18.1 µM
GI50 (SK-MEL-28): 1800 nM
GI50 (SK-MEL-5): 344 nM
GI50 (UACC-257): 10.7 µM
GI50 (UACC-62): 597 nM
GI50 (IGROV-1): 19.3 µM
GI50 (OVCAR-3): 244 nM
GI50 (OVCAR-5): 1900 nM
GI50 (OVCAR-8): 1300 nM
GI50 [10]: 428 nM
GI50 (786-0): 1200 nM
GI50 (A498): 1100 nM
GI50 (CAKI-1): 997 nM
GI50 [11]: 1000 nM
GI50 (TK-10): 4.8 µM
GI50 (UO-31): 4.7 µM
GI50 (PC-3): 557 nM
GI50 (DU-145): 450 nM
GI50 (MCF7): 398 nM
GI50 [12]: 682 nM
GI50 [13]: 1600 nM
GI50 (T47D): 533 nM
GI50 (MDA-MB-468): < 10 nM
